Experimental data: ChEMBL document CHEMBL2016497, “Analogs of the RSK inhibitor SL0101: optimization of in vitro biological stability” (Bioorg Med Chem Lett, 2012)
Calls of active or inactive are those of the source. The rule behind the calls is not given here.

What was measured:
[1] = Solubility of the compound; type: physicochemical
[2] = system: MCF7; test: Antiproliferative activity against human MCF7 cells after 48 hrs by CellTiter-GloTM assay; type: functional, cell-based; conditions: MCF7, 48 h
[3] = system: MCF7; test: Antiproliferative activity against human MCF7 cells at 100 uM after 144 hrs by CellTiter-GloTM assay; type: functional, cell-based
Procedure, shortened: (§1)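 Stability time course: MCF7 cells given inhibitor (100μM) at plating (time 0); percentage of growth measured at set time points versus vehicle. n=3 in quadruplicate.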

[4] = target: Ribosomal protein S6 kinase alpha-3 (Homo sapiens, UniProt P51812); test: Inhibition of His-tagged RSK2 expressed in Sf9 cells using ERalpha-Ser167 RLASTND as substrate after 120 mins by chemiluminescence assay
[5] = system: MCF7; test: Antiproliferative activity against human MCF7 cells at 100 uM after 48 hrs by CellTiter-GloTM assay; type: functional, cell-based; procedure, shortened: as §1
[6] = system: MCF7; test: Antiproliferative activity against human MCF7 cells at 100 uM after 96 hrs by CellTiter-GloTM assay; type: functional, cell-based; procedure, shortened: as §1
[7] = system: MCF7; test: Antiproliferative activity against human MCF7 cells at 50 uM after 48 hrs by CellTiter-GloTM assay; type: functional, cell-based
Procedure, shortened: (§2)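 MCF-10A and MCF7 cells exposed to inhibitor at 50 μM; growth compared with vehicle. n=3 in quadruplicate.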

[8] = system: MCF7; test: Down regulation of cyclin D1 level in human MCF7 cells at 100 uM at 48 hrs by immunoblotting analysis relative to control; type: functional, cell-based
Procedure, shortened: (§3)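 MCF7 cells treated at 100 μM; at each time point cells were lysed and lysates immunoblotted for cyclin D1 versus control, each compound analyzed on a single membrane.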

[9] = system: MCF7; test: Down regulation of cyclin D1 level in human MCF7 cells at 100 uM at 96 hrs by immunoblotting analysis relative to control; type: functional, cell-based; procedure, shortened: as §3
[10] = system: MCF-10A; test: Antiproliferative activity against human MCF10A cells at 50 uM after 48 hrs by CellTiter-GloTM assay; type: cell-based; procedure, shortened: as §2

Ribosomal protein S6 kinase alpha-3, sequence (P51812 whole entry): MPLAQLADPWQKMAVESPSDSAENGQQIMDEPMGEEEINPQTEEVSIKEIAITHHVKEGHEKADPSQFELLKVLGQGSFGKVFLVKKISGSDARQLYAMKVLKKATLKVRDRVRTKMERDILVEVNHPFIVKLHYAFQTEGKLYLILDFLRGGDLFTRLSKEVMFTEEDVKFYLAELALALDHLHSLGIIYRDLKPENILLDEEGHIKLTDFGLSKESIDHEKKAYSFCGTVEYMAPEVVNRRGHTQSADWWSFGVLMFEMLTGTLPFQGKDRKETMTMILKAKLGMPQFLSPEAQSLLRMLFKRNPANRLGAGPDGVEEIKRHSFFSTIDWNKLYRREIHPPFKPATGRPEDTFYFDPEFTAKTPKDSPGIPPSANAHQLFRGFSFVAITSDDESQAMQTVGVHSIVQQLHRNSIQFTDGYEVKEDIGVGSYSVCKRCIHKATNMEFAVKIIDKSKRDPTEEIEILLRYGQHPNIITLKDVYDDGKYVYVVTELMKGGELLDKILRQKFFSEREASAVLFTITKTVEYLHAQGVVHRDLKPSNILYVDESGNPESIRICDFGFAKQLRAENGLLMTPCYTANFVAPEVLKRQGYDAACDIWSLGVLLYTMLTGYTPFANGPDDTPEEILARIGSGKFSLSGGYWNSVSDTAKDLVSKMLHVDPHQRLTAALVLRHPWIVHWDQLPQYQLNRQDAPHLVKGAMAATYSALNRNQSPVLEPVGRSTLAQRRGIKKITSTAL

| SMILES | solubility [1] | IC50 [2] | Activity [3] | Activity [5] | Activity [6] | further results |
| --- | --- | --- | --- | --- | --- | --- |
| C[C@@H]1O[C@@H](Oc2c(-c3ccc(O)cc3)oc3cc(O)cc(O)c3c2=O)[C@H](O)[C@H](OC(=O)N(C)C)[C@H]1OC(=O)N(C)C | Insoluble |  |  |  |  |  |
| C[C@@H]1O[C@@H](Oc2c(-c3ccc(O)cc3)oc3cc(O)cc(O)c3c2=O)[C@H](O)[C@H](OC(=O)N2CCCC2)[C@H]1OC(=O)N1CCCC1 | Insoluble |  |  |  |  |  |
| CC(=O)O[C@@H]1[C@@H](OC(C)=O)[C@@H](O)[C@H](Oc2c(-c3ccc(O)cc3)oc3cc(O)cc(O)c3c2=O)O[C@H]1C |  | 45.6 µM | inactive | Active | inactive | Activity [7]: Active; Activity [8]: Active; Activity [9]: inactive; Activity [10]: Non-toxic |

Now from value to compound, other results behind:

| solubility [1] | IC50 [2] | SMILES | Activity [3] | Activity [5] | Activity [6] | further results |
| --- | --- | --- | --- | --- | --- | --- |
|  | 34.1 µM | CC(=O)CO[C@@H]1[C@@H](OCC(C)=O)[C@@H](O)[C@H](Oc2c(-c3ccc(O)cc3)oc3cc(O)cc(O)c3c2=O)O[C@H]1C | inactive | inactive | inactive | IC50 [4]: 0.252 µM |
| soluble |  | C[C@@H]1O[C@@H](Oc2c(-c3ccc(O)cc3)oc3cc(O)cc(O)c3c2=O)[C@H](O)[C@H](OC(=O)N2CCOCC2)[C@H]1OC(=O)N1CCOCC1 |  |  |  |  |
